According to ChEMBL document CHEMBL5058577, “EUbOPEN Chemogenomics Library 2 (Multiplex)” (2022):

System: HEK-293T
Experiment: Multiplex assay against HEK293T
Format: toxicity, cell-based
Details: human
Outline: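 Phenotypes for tubulin, mitochondrial mass and membrane permeability are expressed as per cents of healthy-nucleus cells. Cells were stained live at seeding with Hoechst33342, BioTracker Green Microtubule Cytoskeleton Dye, MitoTracker Red and Annexin V Alexa Fluor 680, then imaged after compound addition on a CQ1 microscope at 37°C and 5% CO2. Machine-learning gating in CellPathfinder separated Hoechst high-intensity objects from normal cells, divided normal cells by nuclear state (healthy, pyknosed, fragmented) and divided pyknosed cells into mitotic or apoptotic.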

[1] = 12 h, 1 µM, compound concentration 1 uM, replicate 1
[2] = 12 h, 1 µM, compound concentration 1 uM, replicate 2
[3] = 12 h, 10 µM, compound concentration 10 uM, replicate 1
[4] = 12 h, 10 µM, compound concentration 10 uM, replicate 2
[5] = 24 h, 1 µM, compound concentration 1 uM, replicate 1
[6] = 24 h, 1 µM, compound concentration 1 uM, replicate 2
[7] = 24 h, 10 µM, compound concentration 10 uM, replicate 1
[8] = 24 h, 10 µM, compound concentration 10 uM, replicate 2
[9] = 48 h, 1 µM, compound concentration 1 uM, replicate 1
[10] = 48 h, 1 µM, compound concentration 1 uM, replicate 2
[11] = 48 h, 10 µM, compound concentration 10 uM, replicate 1
[12] = 48 h, 10 µM, compound concentration 10 uM, replicate 2

SMILES: O=C(CCCc1ccccc1)Nc1nc2ccccc2c(=O)s1
- Population Apoptotic (%) [1]: 30%
- Population Fragmented Nuclei (%) [1]: 4%
- Population Healthy Nuclei (%) [1]: 83%
- Population Hoechst High Intensity Objects (%) [1]: 6%
- Population Membrane Permeable-Phenotype (%) [1]: 0%
- Population Mitochondria Different-Phenotype (%) [1]: 37%
- Population Mitotic Cells (%) [1]: 70%
- Population Normal (%) [1]: 93%
- Population Pyknosed Nuclei (%) [1]: 11%
- Population Tubulin-Different-Phenotype (%) [1]: 32%
- Total Cell Count [1]: 372
- Population Apoptotic (%) [2]: 43%
- Population Fragmented Nuclei (%) [2]: 7%
- Population Healthy Nuclei (%) [2]: 74%
- Population Hoechst High Intensity Objects (%) [2]: 13%
- Population Mitochondria Different-Phenotype (%) [2]: 63%
- Population Mitotic Cells (%) [2]: 56%
- Population Normal (%) [2]: 86%
- Population Pyknosed Nuclei (%) [2]: 17%
- Population Tubulin-Different-Phenotype (%) [2]: 36%
- Total Cell Count [2]: 267
- Population Apoptotic (%) [3]: 30%
- Population Fragmented Nuclei (%) [3]: 10%
- Population Healthy Nuclei (%) [3]: 80%
- Population Hoechst High Intensity Objects (%) [3]: 9%
- Population Membrane Permeable-Phenotype (%) [3]: 0%
- Population Mitochondria Different-Phenotype (%) [3]: 47%
- Population Mitotic Cells (%) [3]: 69%
- Population Normal (%) [3]: 90%
- Population Pyknosed Nuclei (%) [3]: 9%
- Population Tubulin-Different-Phenotype (%) [3]: 27%
- Total Cell Count [3]: 555
- Population Apoptotic (%) [4]: 44%
- Population Fragmented Nuclei (%) [4]: 7%
- Population Healthy Nuclei (%) [4]: 74%
- Population Hoechst High Intensity Objects (%) [4]: 27%
- Population Mitochondria Different-Phenotype (%) [4]: 68%
- Population Mitotic Cells (%) [4]: 55%
- Population Normal (%) [4]: 72%
- Population Pyknosed Nuclei (%) [4]: 17%
- Population Tubulin-Different-Phenotype (%) [4]: 26%
- Total Cell Count [4]: 371
- Population Apoptotic (%) [5]: 20%
- Population Fragmented Nuclei (%) [5]: 8%
- Population Healthy Nuclei (%) [5]: 81%
- Population Hoechst High Intensity Objects (%) [5]: 5%
- Population Membrane Permeable-Phenotype (%) [5]: 1%
- Population Mitochondria Different-Phenotype (%) [5]: 21%
- Population Mitotic Cells (%) [5]: 79%
- Population Normal (%) [5]: 94%
- Population Pyknosed Nuclei (%) [5]: 10%
- Population Tubulin-Different-Phenotype (%) [5]: 15%
- Total Cell Count [5]: 538
- Population Apoptotic (%) [6]: 45%
- Population Fragmented Nuclei (%) [6]: 9%
- Population Healthy Nuclei (%) [6]: 78%
- Population Hoechst High Intensity Objects (%) [6]: 8%
- Population Membrane Permeable-Phenotype (%) [6]: 0%
- Population Mitochondria Different-Phenotype (%) [6]: 38%
- Population Mitotic Cells (%) [6]: 54%
- Population Normal (%) [6]: 91%
- Population Pyknosed Nuclei (%) [6]: 12%
- Population Tubulin-Different-Phenotype (%) [6]: 13%
- Total Cell Count [6]: 370
- Population Apoptotic (%) [7]: 33%
- Population Fragmented Nuclei (%) [7]: 10%
- Population Healthy Nuclei (%) [7]: 80%
- Population Hoechst High Intensity Objects (%) [7]: 6%
- Population Membrane Permeable-Phenotype (%) [7]: 0%
- Population Mitochondria Different-Phenotype (%) [7]: 38%
- Population Mitotic Cells (%) [7]: 66%
- Population Normal (%) [7]: 93%
- Population Pyknosed Nuclei (%) [7]: 9%
- Population Tubulin-Different-Phenotype (%) [7]: 29%
- Total Cell Count [7]: 661
- Population Apoptotic (%) [8]: 52%
- Population Fragmented Nuclei (%) [8]: 8%
- Population Hoechst High Intensity Objects (%) [8]: 24%
- Population Mitochondria Different-Phenotype (%) [8]: 47%
- Population Mitotic Cells (%) [8]: 47%
- Population Normal (%) [8]: 75%
- Population Pyknosed Nuclei (%) [8]: 11%
- Population Tubulin-Different-Phenotype (%) [8]: 20%
- Total Cell Count [8]: 444
- Population Apoptotic (%) [9]: 20%
- Population Fragmented Nuclei (%) [9]: 11%
- Population Healthy Nuclei (%) [9]: 82%
- Population Hoechst High Intensity Objects (%) [9]: 2%
- Population Membrane Permeable-Phenotype (%) [9]: 1%
- Population Mitochondria Different-Phenotype (%) [9]: 15%
- Population Mitotic Cells (%) [9]: 79%
- Population Normal (%) [9]: 97%
- Population Pyknosed Nuclei (%) [9]: 6%
- Population Tubulin-Different-Phenotype (%) [9]: 11%
- Total Cell Count [9]: 820
- Population Apoptotic (%) [10]: 38%
- Population Fragmented Nuclei (%) [10]: 10%
- Population Healthy Nuclei (%) [10]: 80%
- Population Hoechst High Intensity Objects (%) [10]: 4%
- Population Membrane Permeable-Phenotype (%) [10]: 0%
- Population Mitochondria Different-Phenotype (%) [10]: 28%
- Population Mitotic Cells (%) [10]: 61%
- Population Normal (%) [10]: 95%
- Population Pyknosed Nuclei (%) [10]: 8%
- Population Tubulin-Different-Phenotype (%) [10]: 13%
- Total Cell Count [10]: 534
- Population Apoptotic (%) [11]: 22%
- Population Fragmented Nuclei (%) [11]: 14%
- Population Healthy Nuclei (%) [11]: 79%
- Population Hoechst High Intensity Objects (%) [11]: 4%
- Population Membrane Permeable-Phenotype (%) [11]: 0%
- Population Mitochondria Different-Phenotype (%) [11]: 21%
- Population Mitotic Cells (%) [11]: 77%
- Population Normal (%) [11]: 95%
- Population Pyknosed Nuclei (%) [11]: 6%
- Population Tubulin-Different-Phenotype (%) [11]: 16%
- Total Cell Count [11]: 984
- Population Apoptotic (%) [12]: 68%
- Population Fragmented Nuclei (%) [12]: 13%
- Population Healthy Nuclei (%) [12]: 77%
- Population Hoechst High Intensity Objects (%) [12]: 11%
- Population Membrane Permeable-Phenotype (%) [12]: 1%
- Population Mitochondria Different-Phenotype (%) [12]: 30%
- Population Mitotic Cells (%) [12]: 31%
- Population Normal (%) [12]: 88%
- Population Pyknosed Nuclei (%) [12]: 9%
- Total Cell Count [12]: 567
